Measurements reported in ChEMBL document CHEMBL4304816, “A Novel Biphenyl-based Chemotype of Retinoid X Receptor Ligands Enables Subtype and Heterodimer Preferences” (ACS Med Chem Lett, 2019).
Activity calls are given as the source filed them. The calls are words filed in the database; no cut-off is given here.

Legend:
Assay type in all cases: cell-based
[1] = biological target: T1, Retinoic acid receptor RXR-beta (Homo sapiens) (UniProt P28702); experiment: Agonist activity at Gal4-LBD fused RXRbeta (unknown origin) expressed in HEK293T cells assessed as fold activation at 10 uM after 14 to 16 hrs by dual-Glo luciferase assay relative to untreated control
T1 sequence (whole entry): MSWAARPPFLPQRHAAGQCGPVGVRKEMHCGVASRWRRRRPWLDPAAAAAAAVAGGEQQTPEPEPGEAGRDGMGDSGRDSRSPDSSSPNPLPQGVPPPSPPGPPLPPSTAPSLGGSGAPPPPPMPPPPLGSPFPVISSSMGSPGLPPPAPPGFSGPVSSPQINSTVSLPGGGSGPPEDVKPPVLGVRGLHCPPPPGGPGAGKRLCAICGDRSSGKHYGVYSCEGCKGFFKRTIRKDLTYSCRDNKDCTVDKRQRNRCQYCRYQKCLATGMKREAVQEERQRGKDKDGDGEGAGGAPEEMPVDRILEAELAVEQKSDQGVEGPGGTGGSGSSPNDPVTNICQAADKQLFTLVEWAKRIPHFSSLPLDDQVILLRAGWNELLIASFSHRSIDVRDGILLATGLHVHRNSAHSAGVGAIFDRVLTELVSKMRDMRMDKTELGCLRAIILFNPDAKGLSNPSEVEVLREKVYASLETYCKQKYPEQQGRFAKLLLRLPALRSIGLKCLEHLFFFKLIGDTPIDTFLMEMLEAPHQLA
Outline: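 Gal4-hybrid RXRα/β/γ reporter gene assays in HEK293T cells. Fold activation is the maximal fold activation versus 0.1% DMSO.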

[2] = biological target: T1, Retinoic acid receptor RXR-beta (Homo sapiens); experiment: Agonist activity at Gal4-LBD fused RXRbeta (unknown origin) expressed in HEK293T cells at 0.1 to 3 uM after 14 to 16 hrs in presence of RXR antagonist HX531 by dual-Glo luciferase reporter gene assay
[3] = biological target: T2, Retinoic acid receptor RXR-gamma (Homo sapiens) (UniProt P48443); experiment: Agonist activity at Gal4-LBD fused RXRgamma (unknown origin) expressed in HEK293T cells at 0.1 to 3 uM after 14 to 16 hrs in presence of RXR antagonist HX531 by dual-Glo luciferase reporter gene assay
T2 sequence (whole entry): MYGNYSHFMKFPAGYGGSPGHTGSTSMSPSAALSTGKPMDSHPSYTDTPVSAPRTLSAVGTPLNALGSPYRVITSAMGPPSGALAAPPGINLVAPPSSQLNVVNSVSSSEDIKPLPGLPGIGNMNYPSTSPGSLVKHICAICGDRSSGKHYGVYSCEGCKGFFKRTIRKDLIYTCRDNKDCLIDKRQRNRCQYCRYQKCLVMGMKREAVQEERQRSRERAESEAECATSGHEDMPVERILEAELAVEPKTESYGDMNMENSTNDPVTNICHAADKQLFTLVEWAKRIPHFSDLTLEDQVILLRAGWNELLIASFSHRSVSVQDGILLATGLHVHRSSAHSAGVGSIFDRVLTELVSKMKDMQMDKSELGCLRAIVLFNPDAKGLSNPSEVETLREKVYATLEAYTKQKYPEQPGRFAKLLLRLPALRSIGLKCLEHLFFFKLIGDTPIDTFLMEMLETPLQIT

Homo sapiens = species on record: Homo sapiens; experiment: Agonist activity at full-length human PPARgamma/RXR expressed in HEK293T cells at 20 uM after 14 to 16 hrs in presence of 1 uM rosiglitazone by dual-glo luciferase reporter gene assay relative to rosiglitazone
Outline: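 RXR:PPARγ heterodimer reporter assay run with reference PPARγ agonist rosiglitazone (1 μM) co-applied. Read-out is mean relative synergistic activation, from three independent experiments each run in duplicate.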

[4] = biological target: T2, Retinoic acid receptor RXR-gamma (Homo sapiens); experiment: Agonist activity at Gal4-LBD fused RXRgamma (unknown origin) expressed in HEK293T cells at 20 uM after 14 to 16 hrs by dual-Glo luciferase assay

Cc1cc(-c2cc(C(C)(C)C)cc(C(C)(C)C)c2)ccc1C(=O)O
fold change (FC) [1]: 31

Cc1cc(-c2cc(C(F)(F)F)cc(C(F)(F)F)c2)ccc1CC(=O)O
Activity [2]: inactive
Activity [3]: inactive

Cc1cc(-c2ccc(C(=O)O)cc2)cc(C(C)(C)C)c1
Activity (Homo sapiens): 46%
Activity [4]: inactive
